According to ChEMBL document CHEMBL3621102, “Structure-activity study of quinazoline derivatives leading to the discovery of potent EGFR-T790M inhibitors” (Eur J Med Chem, 2015):
The source made the active and inactive calls. No cut-off for these calls is given here.

What was measured:
[1] = Toxicity in NCI-H1975 xenografted BALB/c mouse assessed as induction of mouse mortality at 10 mg/kg po, qd for days; format: organism-based; conditions: in vivo
In short: (§1)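 Athymic mice received 2 × 10⁶ NCI-H1975 cells subcutaneously in the right flank. When tumours reached 100–300 mm³, mice were randomised into control and treatment groups (n = 6 per group), and controls got vehicle alone. Health was checked daily, and body weight and tumour size were measured on set days during treatment.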

[2] = test system: NCI-H1975; experiment: Antiproliferative activity against human NCI-H1975 cells assessed as growth inhibition; format: functional
In short: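 NCI-H1975 cells were grown in RPMI with 1 mM sodium pyruvate, 10% FBS and 1% penicillin-streptomycin, under humidified 5% CO₂ at 37 °C. Growth inhibition was read as GI₅₀.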

[3] = biological target: Epidermal growth factor receptor (Homo sapiens, UniProt P00533); experiment: Inhibition of EGFR (unknown origin) by ELISA method
Epidermal growth factor receptor, sequence (P00533 whole entry): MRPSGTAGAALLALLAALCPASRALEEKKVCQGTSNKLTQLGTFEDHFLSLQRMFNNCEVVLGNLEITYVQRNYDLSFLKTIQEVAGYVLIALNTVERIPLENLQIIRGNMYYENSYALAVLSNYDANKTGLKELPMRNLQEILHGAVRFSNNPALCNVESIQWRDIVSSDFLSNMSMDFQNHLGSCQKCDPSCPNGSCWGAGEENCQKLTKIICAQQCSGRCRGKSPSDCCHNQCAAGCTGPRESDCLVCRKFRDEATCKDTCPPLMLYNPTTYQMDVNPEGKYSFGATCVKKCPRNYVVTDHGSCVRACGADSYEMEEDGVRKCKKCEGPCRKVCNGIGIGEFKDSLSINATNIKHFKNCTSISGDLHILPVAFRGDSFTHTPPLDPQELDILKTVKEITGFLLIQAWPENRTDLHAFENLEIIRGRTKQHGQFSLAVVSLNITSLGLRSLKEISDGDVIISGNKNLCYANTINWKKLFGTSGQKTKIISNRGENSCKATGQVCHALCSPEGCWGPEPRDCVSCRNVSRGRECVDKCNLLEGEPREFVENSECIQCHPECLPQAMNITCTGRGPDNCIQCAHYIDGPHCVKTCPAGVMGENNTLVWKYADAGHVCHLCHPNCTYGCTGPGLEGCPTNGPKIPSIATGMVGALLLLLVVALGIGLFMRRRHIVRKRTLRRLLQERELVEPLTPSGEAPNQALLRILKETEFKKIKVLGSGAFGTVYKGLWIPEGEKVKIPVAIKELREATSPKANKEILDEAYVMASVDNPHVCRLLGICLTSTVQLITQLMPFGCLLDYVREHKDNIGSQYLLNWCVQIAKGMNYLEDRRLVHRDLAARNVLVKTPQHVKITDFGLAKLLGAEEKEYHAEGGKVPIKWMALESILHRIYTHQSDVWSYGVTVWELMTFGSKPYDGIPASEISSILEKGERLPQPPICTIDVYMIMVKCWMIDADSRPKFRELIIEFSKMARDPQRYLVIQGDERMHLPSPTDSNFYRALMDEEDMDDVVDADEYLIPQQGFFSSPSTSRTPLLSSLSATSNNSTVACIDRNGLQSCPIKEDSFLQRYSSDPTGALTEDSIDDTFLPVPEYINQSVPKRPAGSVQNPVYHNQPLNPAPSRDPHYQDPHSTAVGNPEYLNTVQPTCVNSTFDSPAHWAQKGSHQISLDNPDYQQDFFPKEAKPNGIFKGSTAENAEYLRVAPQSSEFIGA

[4] = test system: Mus musculus; experiment: Toxicity in NCI-H1975 xenografted BALB/c mouse at 10 mg/kg po, qd for 7 days measured after drug cessation; format: organism-based; conditions: in vivo, 168 h
In short: (§2)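 Athymic mice bearing subcutaneous right-flank xenografts (2 × 10⁶ cells, dosed at 100–300 mm³; n = 6 per group; vehicle controls). Health was observed daily and body weight measured on indicated days. Body weight change (%) = (Wt/W0 − 1) × 100 against predosing weight, given as group mean ± SEM.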

[5] = test system: Mus musculus; experiment: Toxicity in NCI-H1975 xenografted BALB/c mouse assessed as body weight loss at 10 mg/kg po, qd for 21 days; format: organism-based; conditions: in vivo, 504 h; in short: as §2
[6] = test system: NCI-H1975; experiment: Antitumor activity against human NCI-H1975 cells xenografted in BALB/c mouse assessed as tumor growth inhibition at 10 mg/kg po, qd for 21 days; format: functional, organism-based
In short: (§3)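 Athymic mice received 2 × 10⁶ tumour cells subcutaneously in the right flank. At 100–300 mm³ they were randomised to control and treatment groups (n = 6); controls received vehicle alone. Tumour volume = length × width²/2 and RTV = Vt/V0.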

[7] = test system: Mus musculus; experiment: Toxicity in NCI-H1975 xenografted BALB/c mouse assessed as body weight change at 10 mg/kg po, qd for 21 days; format: organism-based; conditions: in vivo, 504 h; in short: as §2
[8] = test system: Mus musculus; experiment: Toxicity in NCI-H1975 xenografted BALB/c mouse assessed as skin toxicity at 10 mg/kg po, qd for 21 days; format: organism-based; conditions: in vivo, 504 h; in short: as §2
[9] = test system: Mus musculus; experiment: Toxicity in NCI-H1975 xenografted BALB/c mouse assessed as induction of exfoliative skin disorders at 13 mg/kg po, qd for 21 days; format: organism-based; conditions: in vivo, 504 h; in short: as §2
[10] = test system: Mus musculus; experiment: Toxicity in human HCC827 cells xenografted BALB/c mouse assessed as induction of eye disease at 5 mg/kg po, qd for 12 days; format: organism-based; conditions: in vivo, 288 h; in short: as §2
[11] = test system: Mus musculus; experiment: Toxicity in NCI-H1975 xenografted BALB/c mouse assessed as induction of eye diseases at 20 mg/kg po, qd for 21 days; format: organism-based; conditions: in vivo, 504 h; in short: as §2
[12] = test system: Mus musculus; experiment: Toxicity in human HCC827 cells xenografted BALB/c mouse assessed as induction of exfoliative skin disorders at 5 mg/kg po, qd for 12 days; format: organism-based; conditions: in vivo, 288 h; in short: as §2
[13] = AUC (0 to infinity) in Sprague-Dawley rat at 1 mg/kg, iv by LC/MS/MS method; format: ADME, organism-based; set-up: dose 1 mg/kg, time infinity, route intravenous; conditions: in vivo
In short: (§4)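 Male Sprague-Dawley rats (n = 3) dosed once at 1 mg/kg iv via tail vein, or once at 5 mg/kg by oral gavage, using the same formulation. Serial blood samples were taken over 24 h. Plasma levels were measured by LC/MS/MS (C18 column, 10 mM ammonium formate-0.1% formic acid water/methanol 10/90, ESI positive). Parameters were derived by noncompartmental analysis.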

[14] = test system: Mus musculus; experiment: Toxicity in human A431 cells xenografted BALB/c mouse assessed as induction of exfoliative skin disorders at 5 and 10 mg/kg po, qd for 18 days; format: organism-based, A-431; conditions: in vivo, 432 h; in short: as §2
[15] = Elimination half-life in Sprague-Dawley rat at 1 mg/kg, iv incubated for 24 hrs by LC/MS/MS method; format: ADME, organism-based; conditions: in vivo, read-out: beta t1/2 (converted); in short: as §4
[16] = test system: A-431; experiment: Antitumor activity against human A431 cells xenografted in BALB/c mouse assessed as tumor growth inhibition at 5 mg/kg po, qd for 18 days; format: functional, organism-based; in short: as §3
[17] = test system: HCC827; experiment: Antitumor activity against human HCC827 cells xenografted in BALB/c mouse assessed as tumor growth inhibition at 5 mg/kg po, qd for 12 days; format: functional, organism-based; in short: as §3
[18] = test system: Mus musculus; experiment: Toxicity in NCI-H1975 xenografted BALB/c mouse assessed as induction of eye diseases at 13 mg/kg po, qd for 21 days; format: organism-based; conditions: in vivo, 504 h; in short: as §2
[19] = AUC (0 to 24 hrs) in Sprague-Dawley rat at 1 mg/kg, iv by LC/MS/MS method; format: ADME, organism-based; set-up: time < 24 hr, dose 1 mg/kg, route intravenous; conditions: in vivo; in short: as §4
[20] = Bioavailability in Sprague-Dawley rat at 1 mg/kg, iv incubated for 24 hrs by LC/MS/MS method; format: ADME, organism-based; conditions: in vivo; in short: as §4
[21] = test system: Mus musculus; experiment: Toxicity in NCI-H1975 xenografted BALB/c mouse assessed as body weight change at 13 mg/kg po, qd for 21 days; format: organism-based; conditions: in vivo, 504 h; in short: as §2
[22] = test system: Mus musculus; experiment: Toxicity in human A431 cells xenografted BALB/c mouse assessed as induction of eye diseases at 5 and 10 mg/kg po, qd for 18 days; format: organism-based, A-431; conditions: in vivo, 432 h; in short: as §2
[23] = test system: Mus musculus; experiment: Toxicity in human HCC827 cells xenografted BALB/c mouse assessed as body weight loss at 5 mg/kg po, qd for 12 days; format: organism-based; conditions: in vivo, 288 h; in short: as §2
[24] = test system: A-431; experiment: Antitumor activity against human A431 cells xenografted in BALB/c mouse assessed as tumor growth inhibition at 10 mg/kg po, qd for 18 days; format: functional, organism-based; in short: as §3
[25] = Mean residence time in Sprague-Dawley rat at 1 mg/kg, iv incubated for 24 hrs by LC/MS/MS method; format: ADME, organism-based; conditions: in vivo; in short: as §4
[26] = test system: Mus musculus; experiment: Toxicity in human A431 cells xenografted BALB/c mouse assessed as body weight loss at 5 and 10 mg/kg po, qd for 18 days; format: organism-based, A-431; conditions: in vivo, 432 h; in short: as §2
[27] = Apparent volume of distribution in Sprague-Dawley rat at 1 mg/kg, iv incubated for 24 hrs by LC/MS/MS method; format: ADME, organism-based; conditions: in vivo, read-out: Vd(app); in short: as §4
[28] = test system: Mus musculus; experiment: Toxicity in NCI-H1975 xenografted BALB/c mouse assessed as induction of exfoliative skin disorders at 20 mg/kg po, qd for 21 days; format: organism-based; conditions: in vivo, 504 h; in short: as §2
[29] = test system: NCI-H1975; experiment: Antitumor activity against human NCI-H1975 cells xenografted in BALB/c mouse assessed as tumor growth inhibition at 13 mg/kg po, qd for 21 days; format: functional, organism-based; in short: as §3
[30] = Clearance in Sprague-Dawley rat at 1 mg/kg, iv incubated for 24 hrs by LC/MS/MS method; format: ADME, organism-based; conditions: in vivo; in short: as §4
[31] = test system: NCI-H1975; experiment: Antitumor activity against human NCI-H1975 cells xenografted in BALB/c mouse assessed as tumor growth inhibition at 20 mg/kg po, qd for 21 days relative to control; format: functional; conditions: 504 h, read-out: TGI; in short: as §3
[32] = test system: Mus musculus; experiment: Toxicity in human NCI-H1975 cells xenografted BALB/c mouse assessed as mouse mortality at 30 mg/kg po, qd for 21 days measured on day 10 relative to control; format: organism-based; conditions: in vivo, 504 h; in short: as §1
[33] = test system: Mus musculus; experiment: Toxicity in human NCI-H1975 cells xenografted BALB/c mouse assessed as body weight changes at 20 mg/kg po, qd for 21 days relative to control; format: organism-based; conditions: in vivo, 504 h; in short: as §2

## C#Cc1cccc(Nc2ncnc3cc(OCC)c(NC(=O)/C=C/CNC4CC4)cc23)c1
[1]
  mortality: > 50%
[2]
  GI50: 16.5 nM
[3]
  IC50: 4.2 nM
[4]
  Activity: Non-toxic
[5]
  Activity: Toxic

## C#Cc1cccc(Nc2ncnc3cc(OC)c(NC(=O)/C=C/CNC4CC4)cc23)c1
[6]
  TGI: Active
[2]
  GI50: 18.9 nM
[7]
  Activity: Non-toxic
[3]
  IC50: 7.9 nM
[8]
  Activity: Toxic

## O=C(/C=C/CNC1CC1)Nc1cc2c(Nc3ccc(F)c(Cl)c3)ncnc2cc1O[C@H]1CCOC1
[9]
  Activity: Non-toxic
[10]
  Activity: Non-toxic
[11]
  Activity: Non-toxic
[12]
  Activity: Non-toxic
[13]
  AUC(0-inf): 662 ng·h/mL
[14]
  Activity: Non-toxic
[15]
  half-life: 189 min
[16]
  TGI: inactive
[17]
  TGI: Active
[2]
  GI50: 10.2 nM
[18]
  Activity: Non-toxic
[3]
  IC50: 6.5 nM
[19]
  AUC(0-t) at 24 h: 660 ng·h/mL
[20]
  bioavailability: 83.5%
[21]
  Activity: Non-toxic
[22]
  Activity: Non-toxic
[23]
  Activity: Non-toxic
[24]
  TGI: Active
[25]
  MRT: 3.88 h
[26]
  Activity: Non-toxic
[27]
  Vd: 3.82 L/kg
[28]
  Activity: Non-toxic
[29]
  TGI: Active
[30]
  clearance: 25.7 mL/min/kg

## CN(C)C/C=C/C(=O)Nc1cc2c(Nc3ccc(F)c(Cl)c3)ncnc2cc1O[C@H]1CCOC1.O=C(O)/C=C\C(=O)O.O=C(O)/C=C\C(=O)O [AFATINIB DIMALEATE]
[31]
  inhibition in vivo at 20 mg/kg: < 50%
[32]
  Activity: Toxic
[33]
  Activity: Non-toxic
